Data reported in ChEMBL document CHEMBL2069181, “In vitro and in vivo trypanosomicidal activity of pyrazole-containing macrocyclic and macrobicyclic polyamines: their action on acute and chronic phases of Chagas disease” (J Med Chem, 2012).
Calls of active or inactive are those of the source. The rule behind the calls is not given here.

Experiments:
Trypanosoma cruzi [1] = test: Trypanosomicidal activity against Trypanosoma cruzi SN3 epimastigote after 72 hrs by hemocytometric analysis; assay type: functional, organism-based; conditions: SN3, 72 h
How it was run: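 Exponential-phase SN3 epimastigotes (Grace's medium, 10% FBS, 28 °C) seeded at 5 × 10^4 parasites/well with compounds dissolved in MTL at 1, 10, 25, 50, 100 μM.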

Trypanosoma cruzi [2] = test: Trypanosomicidal activity against Trypanosoma cruzi SN3 anexic amastigote after 48 hrs by hemocytometric analysis; assay type: functional, organism-based; conditions: SN3, 48 h
How it was run: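 Axenic amastigotes obtained from epimastigotes after 3 days in supplemented M199 (10% FCS, pH 5.4, 37 °C).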

Trypanosoma cruzi [3] = test: Trypanosomicidal activity against Trypanosoma cruzi SN3 amastigote infected in Vero cells after 72 hrs by Giemsa staining method; assay type: functional, organism-based
How it was run: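 Vero cells seeded at 1 × 10^4/well on coverslips, grown 2 days, infected with metacyclic forms (10:1) for 24 h, washed, then treated at 1–100 μM for 72 h in RPMI/10% FBS. Amastigote reduction scored on methanol-fixed Giemsa-stained slides; four determinations; IC50.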

Vero = test: Cytotoxicity against African green monkey Vero cells assessed as cell viability after 72 hrs by flow cytometric analysis; assay type: cell-based; conditions: Chlorocebus sabaeus
How it was run: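 Vero cells grown in RPMI with 10% inactivated FBS at 37 °C, 5% CO2, seeded at 1 × 10^5 cells/mL, grown 2 days, then exposed to 1–100 μM compound for 72 h. Viability measured by flow cytometry; IC50 by linear regression.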

[4] = Selectivity index, ratio of IC50 for Vero cells to IC50 for Trypanosoma cruzi epimastigote; assay type: toxicity, cell-based; conditions: monkey, Vero cells versus Trypanosoma cruzi epimastigotes; read-out: Ratio IC50
[5] = Selectivity index, ratio of IC50 for Vero cells to IC50 for Trypanosoma cruzi anexic amastigote; assay type: toxicity, cell-based; conditions: monkey, Vero cells versus Trypanosoma cruzi axenic amastigotes; read-out: Ratio IC50
[6] = Selectivity index, ratio of IC50 for Vero cells to IC50 for Trypanosoma cruzi intracellular amastigote infected in Vero cells; assay type: toxicity, cell-based; conditions: monkey; read-out: Ratio IC50
Trypanosoma cruzi [7] = test: Trypanosomicidal activity against Trypanosoma cruzi infected in Vero cells assessed as reduction in rate of infection after 10 days by Giemsa staining method; assay type: functional; parameters: scale not given: the % may be the effect or the level left
How it was run: (§1)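 Vero cells infected with metacyclic forms (10:1); compounds at IC25 added at infection for 12 h at 37 °C, then washed out and cultures grown 10 days with medium renewed every 48 h. Infected cells and amastigotes per cell counted in >100 host cells on Giemsa-stained slides; trypomastigotes in medium counted; mean of four determinations.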

Trypanosoma cruzi [8] = test: Trypanosomicidal activity against Trypanosoma cruzi infected in Vero cells assessed as reduction in amastigotes per infected Vero cells after 6 days by Giemsa staining method; assay type: functional; parameters: scale not given: the % may be the effect or the level left
Trypanosoma cruzi [9] = test: Trypanosomicidal activity against Trypanosoma cruzi infected in Vero cells assessed as reduction in trypomastigotes in culture medium after 10 days by Giemsa staining method; assay type: functional; parameters: scale not given: the % may be the effect or the level left; how it was run: as §1
[10] = Inhibition of Trypanosoma cruzi epimastigotes Fe-SOD by NBT reduction assay
How it was run: (§2)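 Enzyme from epimastigotes grown without FBS (excreted Fe-SOD), sonicated in STE buffer pH 7.8, centrifuged, supernatant protein by Bradford; human erythrocyte CuZn-SOD for comparison. NBT reduction by superoxide (Beyer–Fridovich): methionine, NBT, Triton X-100, riboflavin, homogenate plus compound; A560 read before and after 10 min UV illumination with stirring. Five separate determinations; Newman–Keuls test against control.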

Mus musculus [11] = test: Toxicity in BALB/c mouse liver infected with Trypanosoma cruzi assessed as granulomas with limphocitic infiltration at 5 mg/kg, ip after 120 days postinfection by Histopathological analysis; assay type: organism-based; parameters: dose 5 mg/kg, route intraperitoneal; conditions: in vivo, 2880 h
How it was run: (§3)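 Livers removed at 120 days postinfection, fixed in 10% buffered formalin, paraffin-embedded, 4–5 μm sections stained with H&E and Masson's trichrome. Blinded scoring of at least 30 fields per slide, 0 (none) to 5 (severe).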

Mus musculus [12] = test: Toxicity in BALB/c mouse liver infected with Trypanosoma cruzi assessed as delocalized hepatic destruction at 5 mg/kg, ip after 120 days postinfection by Histopathological analysis; assay type: organism-based; parameters: dose 5 mg/kg, route intraperitoneal; conditions: in vivo, 2880 h; how it was run: as §3
Mus musculus [13] = test: Toxicity in BALB/c mouse liver infected with Trypanosoma cruzi assessed as blood vessels with thickened walls at 5 mg/kg, ip after 120 days postinfection by Histopathological analysis; assay type: organism-based, Blood vessel; parameters: dose 5 mg/kg, route intraperitoneal; conditions: in vivo, 2880 h; how it was run: as §3
Mus musculus [14] = test: Toxicity in BALB/c mouse liver infected with Trypanosoma cruzi assessed as lymphocytic infiltrations in portal tracts at 5 mg/kg, ip after 120 days postinfection Histopathological analysis; assay type: organism-based; parameters: dose 5 mg/kg, route intraperitoneal; conditions: in vivo, 2880 h; how it was run: as §3
Mus musculus [15] = test: Toxicity in BALB/c mouse liver infected with Trypanosoma cruzi assessed as intestinal hemorrhage at 5 mg/kg, ip after 120 days postinfection by Histopathological analysis; assay type: organism-based; parameters: dose 5 mg/kg, route intraperitoneal; conditions: in vivo, 2880 h; how it was run: as §3
Mus musculus [16] = test: Toxicity in BALB/c mouse liver infected with Trypanosoma cruzi assessed as hepatic destruction in portal tracts at 5 mg/kg, ip after 120 days postinfection by Histopathological analysis; assay type: organism-based; parameters: dose 5 mg/kg, route intraperitoneal; conditions: in vivo, 2880 h; how it was run: as §3
Mus musculus [17] = test: Toxicity in BALB/c mouse liver infected with Trypanosoma cruzi assessed as necrotic cells in portal tracts at 5 mg/kg, ip after 120 days postinfection by Histopathological analysis; assay type: organism-based; parameters: dose 5 mg/kg, route intraperitoneal; conditions: in vivo, 2880 h; how it was run: as §3
Trypanosoma cruzi [18] = test: Trypanosomicidal activity against Trypanosoma cruzi epimastigotes assessed as intense vacuolization of protozoan cells by TEM analysis; assay type: functional, organism-based
Trypanosoma cruzi [19] = test: Trypanosomicidal activity against Trypanosoma cruzi epimastigotes assessed as very electron dense protozoan cells by TEM analysis; assay type: functional, organism-based
Trypanosoma cruzi [20] = test: Trypanosomicidal activity against Trypanosoma cruzi epimastigotes assessed as distorted shape of protozoan cells by TEM analysis; assay type: functional, organism-based
Trypanosoma cruzi [21] = test: Inhibition of Trypanosoma cruzi epimastigotes Fe-SOD at 50 ug/ml by NBT reduction assay; how it was run: as §2
Trypanosoma cruzi [22] = test: Inhibition of Trypanosoma cruzi epimastigotes Fe-SOD at 25 ug/ml by NBT reduction assay; how it was run: as §2
Trypanosoma cruzi [23] = test: Antitrypanosomal activity against Trypanosoma cruzi infected in BALB/c mouse assessed as reduction in parasitemia at 1 mg/kg, ip dosed for 5 days measured on day 30 post infection; assay type: functional; parameters: scale not given: the % may be the effect or the level left; conditions: route intraperitoneal
How it was run: (§4)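 Female BALB/c mice infected with trypomastigotes, dosed ip at 1 mg/kg/day on days 5–10 postinfection; vehicle controls. Mandibular vein blood (5 μL) diluted in citrate/lysis buffer pH 7.2; parasites counted under immersion objective every 2 days from day 5 to 30, as parasites/mL.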

Trypanosoma cruzi [24] = test: Antitrypanosomal activity against Trypanosoma cruzi infected in BALB/c mouse assessed as reduction in trypomastigotes at 1 mg/kg, ip dosed for 5 days measured on day 14 post infection; assay type: functional, organism-based; parameters: dose 1 mg/kg; how it was run: as §4
Trypanosoma cruzi [25] = test: Trypanosomicidal activity against Trypanosoma cruzi epimastigotes assessed as inhibition of succinate metabolite excretion after 96 hrs by NMR analysis; assay type: functional
How it was run: (§5)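 Epimastigotes (5 × 10^5 cells/mL) exposed to IC25 of compound for 96 h at 28 °C; supernatant after centrifugation analysed by 1H NMR with DSS reference, compared against untreated cultures.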

Trypanosoma cruzi [26] = test: Trypanosomicidal activity against Trypanosoma cruzi epimastigotes assessed as inhibition of acetate metabolite excretion after 96 hrs by NMR analysis; assay type: functional; how it was run: as §5
[27] = target: Superoxide dismutase [Cu-Zn], SOD1 (Homo sapiens) (UniProt P00441); test: Activity of human erythrocyte Cu-Zn SOD by NBT reduction assay
Superoxide dismutase [Cu-Zn], SOD1 (Homo sapiens), sequence (P00441 whole entry, looked up): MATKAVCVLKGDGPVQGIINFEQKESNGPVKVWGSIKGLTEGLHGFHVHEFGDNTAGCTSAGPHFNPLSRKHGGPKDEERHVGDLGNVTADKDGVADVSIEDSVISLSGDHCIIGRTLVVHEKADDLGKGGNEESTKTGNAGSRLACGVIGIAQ

| SMILES | IC50 (Trypanosoma cruzi [1]) [µM] | IC50 (Trypanosoma cruzi [2]) [µM] | IC50 (Trypanosoma cruzi [3]) [µM] | IC50 (Vero) [µM] | selectivity ratio [4] | selectivity ratio [5] | selectivity ratio [6] | IC50 [10] [µM] | inhibition (Trypanosoma cruzi [21]) [%] | Activity [27] [U/mg] | other results |
| --- | --- | --- | --- | --- | --- | --- | --- | --- | --- | --- | --- |
| Cl.c1ccc(Cn2nc3cc2CNCCNCCNCc2cc(n(Cc4ccccc4)n2)CNCCNCCNC3)cc1 | 16.5 | 10 | 13.8 | 195 | 11.8 | 19.5 | 14.2 | 28.7 | 98 | 23.4 | Activity (Trypanosoma cruzi [7]): >50%; Activity (Trypanosoma cruzi [8]): 26%; Activity (Trypanosoma cruzi [9]): 34%; Activity (Mus musculus [11]): Toxic; Activity (Mus musculus [12]): Non-toxic; Activity (Mus musculus [13]): Toxic; Activity (Mus musculus [14]): Toxic; Activity (Mus musculus [15]): Toxic; Activity (Mus musculus [16]): Non-toxic; Activity (Mus musculus [17]): Non-toxic; Activity (Trypanosoma cruzi [18]): Active; Activity (Trypanosoma cruzi [19]): Active; Activity (Trypanosoma cruzi [20]): Active; inhibition (Trypanosoma cruzi [22]): 70%; Activity (Trypanosoma cruzi [23]): 16%; Activity (Trypanosoma cruzi [24]): Active; inhibition (INH) (Trypanosoma cruzi [25]): 19%; inhibition (INH) (Trypanosoma cruzi [26]): 23% |
| CCCCCCCCN1CCNCc2cc([nH]n2)CNCCN(CCCCCCCC)CCNCc2cc(n[nH]2)CNCC1 | 46.4 | 20.8 | 18.4 | 21.5 | 0.5 | 1 | 1.1 | 44.6 | 65 | 23.4 |  |
